The results in this text go back to ChEMBL document CHEMBL3112564, “Identification of clinically viable quinolinol inhibitors of botulinum neurotoxin A light chain” (J Med Chem, 2014).

Values after ≈ are worked out from the molar mass of the structure shown.

A word on the thermodynamic solubility: it is the concentration in solution at equilibrium with solid. Broadly, the solubility is the dissolved amount per volume that the medium holds. In general, IC50 refers to the point on the concentration scale where inhibition reaches its midpoint.

Data set [1] in a line: Aqueous solubility of the compound at pH 1 after 24 hrs by shake flask method. It is filed as physicochemical. In a few lines: (§1)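 Miniaturized shake-flask method: analyte at 1.0 mM in aqueous solution at pH 1.0 or 6.8, shaken gently (600 rpm) in a syringeless filter at room temperature for 24 h. Filtrate was collected after a further 30 min, diluted in 50:50 MeCN/water with 0.1% formic acid, and analysed by LC–MS/MS. Calibration range was 0.05–12.5 μM at pH 6.8 and 5.0–25000 μM at pH 1.0.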

Data set [2] is described as follows: Aqueous solubility of the compound at pH 6.8 after 24 hrs by shake flask method. It is filed as physicochemical. The conditions noted are these: buffer, pH 6.8, 24 h. In a few lines:
as §1

Data set [3] relates to Plasma. The data set can be described thus: Metabolic stability in Sprague-Dawley rat plasma assessed as compound remaining at 1 uM measured at 3 hrs by LC-MS/MS analysis. The data set is classed as ADME, cell-free. The method, boiled down:
(§2)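 Compound at 1.0 μM was incubated in plasma at 37 °C and sampled at 0, 1, 3, 5 and 24 h. Proteins were precipitated with cold acetonitrile containing internal standard, and samples were analysed by LC–MS/MS for percent remaining. Half-life came from regression analysis.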

For data set [4], the system named is Plasma. The data set can be described thus: Half life in Sprague-Dawley rat plasma at 1 uM by LC-MS/MS analysis. The data set is classed as ADME, cell-free. The method, boiled down:
as §2

In data set [5] the test system is Liver microsome. The data set can be described thus: Half life in Sprague-Dawley rat liver microsomes at 1 uM by reversed phase LC/MS analysis. It is filed as ADME. The method, boiled down:
(§3)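 Liver microsomes were from humans (pooled from 10 male donors) or male Sprague–Dawley rats aged 8–10 weeks. Incubations used 0.125 mg/mL total protein and 1.0 μM drug at 37 °C, sampled at 0, 5, 15, 30 and 60 min. Parent-to-product transitions were read by reversed-phase LC with triple quadrupole MS, and % remaining was taken relative to time zero. t1/2 = −ln(2)/k, with k from log–linear regression.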
A general note: Liver microsomes are vesicles of endoplasmic reticulum, rich in cytochrome P450 enzymes.

In data set [6] the test system is Liver microsome. The data set can be described thus: Drug metabolism in Sprague-Dawley rat liver microsomes assessed as metabolic rate at 1 uM by reversed phase LC/MS analysis. The data set is classed as ADME. The method, boiled down:
as §3

Data set [7] has as its system Plasma. The data set can be described thus: Half life in human plasma at 1 uM by LC-MS/MS analysis. The data set is classed as ADME, cell-free. In a few lines: as §2
In data set [8] the test system is Plasma. The data set can be described thus: Metabolic stability in human plasma assessed as compound remaining at 1 uM measured at 3 hrs by LC-MS/MS analysis. The data set is classed as ADME, cell-free. In a few lines: as §2
The subject of data set [9] is Liver microsome. The data set can be described thus: Half life in human liver microsomes at 1 uM by reversed phase LC/MS analysis. The data set is classed as ADME. The method, boiled down:
as §3

Data set [10] has as its system Liver microsome. The data set can be described thus: Drug metabolism in human liver microsomes assessed as metabolic rate at 1 uM by reversed phase LC/MS analysis. It is filed as ADME. The method, boiled down: as §3
Data set [11] deals with Botulinum neurotoxin type A (Clostridium botulinum, UniProt P0DPI0).
Chain of Botulinum neurotoxin type A (P0DPI0 2-448 limits assumed): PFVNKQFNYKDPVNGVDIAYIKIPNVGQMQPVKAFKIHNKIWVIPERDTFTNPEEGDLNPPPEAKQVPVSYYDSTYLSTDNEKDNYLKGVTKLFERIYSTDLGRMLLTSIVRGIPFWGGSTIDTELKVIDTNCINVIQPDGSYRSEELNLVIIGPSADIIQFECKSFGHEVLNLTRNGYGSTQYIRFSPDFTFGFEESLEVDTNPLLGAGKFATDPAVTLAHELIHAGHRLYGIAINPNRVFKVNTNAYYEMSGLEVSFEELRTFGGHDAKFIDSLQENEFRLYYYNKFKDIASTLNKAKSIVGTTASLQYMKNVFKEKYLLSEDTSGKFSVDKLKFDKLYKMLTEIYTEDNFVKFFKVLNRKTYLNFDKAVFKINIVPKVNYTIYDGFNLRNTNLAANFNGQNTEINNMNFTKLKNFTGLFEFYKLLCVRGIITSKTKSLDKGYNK
For data set [12], the system named is Serum. The data set can be described thus: Drug uptake in serum of alzheimer patient at 250 to 750 mg, po. The data set is classed as ADME, cell-free. Particulars: human, read-out: Drug uptake.
The species entered for data set [13] is Homo sapiens. The data set can be described thus: Half life in human. It is filed as ADME, organism-based. Particulars: in vivo.

As for `Oc1c(Cl)cc(Cl)c2cccnc12` [CHLOROXINE], the solubility (thermodynamic) at 24 h in data set [1] was found to be 326 µM (≈ 69.8 µg/mL). For the same compound, the solubility in [2] was determined as 0.532 µM (≈ 0.114 µg/mL). The Stability in data set [3] and in data set [8] was 100% in each case. Further, the t1/2 in data set [4] is 67.7 h; in data set [5], 0.917 h; in [7], 18.6 h; in [9] it was 0.815 h. For the same compound, the Drug metabolism in data set [6] came to 0.1 µM/min/mg; in data set [10], 0.112 µM/min/mg. 11.5 µM corresponded to half-maximal inhibition in data set [11] (IC50).

As for `Oc1c(C(Nc2ccccn2)c2ccccc2)ccc2cccnc12` (stereo not drawn), the thermodynamic solubility at 24 h in data set [1] stood at 1170 µM (≈ 384 µg/mL). In data set [2], this compound returned a solubility of 0.078 µM (≈ 0.0255 µg/mL). In addition, the Stability in data set [3] was 67.3%. Also, the t1/2 in data set [4] is 13.5 h; in [5] it was 0.143 h; in data set [7] it was 11.4 h; in [9], 0.493 h. Besides, the Drug metabolism in data set [6] turned out to be 0.637 µM/min/mg; in data set [10] it was 0.186 µM/min/mg. Further, in [11], the midpoint of inhibition, the IC50, lay at 2.2 µM.

As for `Oc1c(I)cc(Cl)c2cccnc12` [CLIOQUINOL], in data set [1], the solubility (thermodynamic) at 24 h turned out to be 38.1 µM (≈ 11.6 µg/mL). The concentration in [12] is 13 µM. For the same compound, the Stability was 83.9% in data set [3] and 100% in data set [8]. The t1/2 in data set [4] was determined as 136 h; in [5], 1.28 h; in data set [7] it was 42.4 h; in [9], 1.06 h; in [13] it was 11 h. Besides, the Drug metabolism in [6] was 0.071 µM/min/mg; in data set [10], 0.086 µM/min/mg. This compound also came in with an IC50 in data set [11] of 20.3 µM.

For `Oc1c(CNc2ccccn2)ccc2cccnc12`, the solubility (thermodynamic) at 24 h in data set [1] worked out at 1140 µM (≈ 287 µg/mL). The figures for the Stability in data set [3] and in data set [8] were 76.3% and 96.1%, respectively. In addition, the t1/2 in data set [4] stood at 12.9 h; in [5] it was 0.613 h; in data set [7], 14.2 h; in data set [9], 0.452 h. The Drug metabolism in data set [6] was found to be 0.149 µM/min/mg; in data set [10], 0.203 µM/min/mg. Besides, in data set [11], the concentration for half-maximal inhibition (IC50) was 26.7 µM.

In the case of `Cc1ccc2c(Cl)cc(Cl)c(O)c2n1` [CHLORQUINALDOL], in data set [1], the solubility (thermodynamic) at 24 h was 1100 µM (≈ 250 µg/mL). The values for the Stability in [3] and in data set [8] were 96.9% and 92.2%, respectively. In addition, the t1/2 in data set [4] worked out at 115 h; in [5], 0.643 h; in data set [7], 24.5 h; in data set [9], 0.48 h. For the same compound, the figures for the Drug metabolism in data set [6] and in data set [10] were 0.142 µM/min/mg and 0.19 µM/min/mg, respectively. This compound also showed an IC50 in data set [11] of 10.1 µM.

Regarding `Cc1ccnc(NC(c2ccc([N+](=O)[O-])cc2)c2ccc3ccc(C)nc3c2O)c1` (stereo not drawn), in [1], the thermodynamic solubility at 24 h came out at 997 µM (≈ 399 µg/mL). Also, the Stability in data set [3] is given as 98.5%; in data set [8], 92.2%. The t1/2 in data set [4] amounted to 109 h; in data set [5] it was 0.338 h; in data set [7] it was 42 h; in [9], 1.93 h. Besides, the values for the Drug metabolism in data set [6] and in [10] were 0.271 µM/min/mg and 0.047 µM/min/mg, respectively. Further, the IC50 in data set [11] was 1 µM.
